In the array DNA melting data of Ke et al. (doi:10.1101/2024.01.08.574731):

What was measured:
[1] = folding enthalpy; higher = less favourable; fluorescence melt of hairpins on a sequencing array, two-state fit; conditions: sodium 0.088 M
In short: (§1)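 On a sequenced MiSeq flow cell, library hairpins with annealed Cy3 and quencher oligos were imaged for Cy3 fluorescence in 2.5 °C steps up to 60 °C, in 50 mM Na-HEPES pH 8.0, 25 mM NaCl. Normalisation used pre-quench Cy3 and control constructs. Bootstrapped two-state fits gave melting temperature and folding enthalpy, combined by inverse variance across four replicates and with fitted temperatures raised by 9.35 °C to match UV melts.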

[2] = melting temperature; fluorescence melt of hairpins on a sequencing array, two-state fit, raised by 9.35 °C to match UV melts; conditions: sodium 0.088 M
In short: as §1

GCCATGCGAAAGCACTGC ((..(((....)))..)) showed a folding enthalpy [1] of -10.4 kcal/mol and a Tm [2] of 31.8 °C.

In the case of GCCATGCGAAAGCAGCGC ((..(((....)))..)), the folding enthalpy [1] was -17.2 kcal/mol and the Tm [2] was 47 °C.

GCCATGCGAAAGCAGTGC ((..(((....)))..)) gave a folding enthalpy [1] of -15.2 kcal/mol and a Tm [2] of 39.7 °C.

GCCATGCGAAAGCATCGC ((.((((....)))).)) gave a folding enthalpy [1] of -18.1 kcal/mol and a Tm [2] of 49.5 °C.

GCCATGCGAAAGCTTAGC ((.(.((....)).).)) showed a folding enthalpy [1] of -13.1 kcal/mol and a Tm [2] of 28 °C.

For GCCATGGAAACATGGC ((((((....)))))), the folding enthalpy [1] was -34 kcal/mol and the Tm [2] was 67.7 °C.

With GCCATGGGAAACTGTGGC ((((..(....)..)))) the folding enthalpy [1] was -28.2 kcal/mol and the Tm [2] was 47.1 °C.

Work on GCCATTGAAAAATGGC ((((((....)))))) yielded a folding enthalpy [1] of -39.8 kcal/mol and a Tm [2] of 58.4 °C.

GCCATTGGAAACAACGGC (((.(((....))).))) showed a folding enthalpy [1] of -33.1 kcal/mol and a Tm [2] of 43 °C.

GCCATTGGAAACAATGGC (((((((....))))))) showed a folding enthalpy [1] of -43.9 kcal/mol and a Tm [2] of 67.5 °C.

With GCCCAACGAAAGTTCGGC (((.(((....))).))) the folding enthalpy [1] was -29.9 kcal/mol and the Tm [2] was 45.5 °C.

GCCCAAGAAATTGGGC ((((((....)))))) gave a folding enthalpy [1] of -33.3 kcal/mol and a Tm [2] of 63.1 °C.

GCCCAAGGAAACTTAGGC (((.(((....))).))) showed a folding enthalpy [1] of -21.9 kcal/mol and a Tm [2] of 35.4 °C.

With GCCCACCGAAAGGTAGGC (((.(((....))).))) the folding enthalpy [1] was -38 kcal/mol and the Tm [2] was 55.5 °C.

Sequence GCCCACCGAAAGGTGGC (((.(((....)))))) has a folding enthalpy [1] of -9.61 kcal/mol and a Tm [2] of 62.3 °C.

In the case of GCCCACGAAAGTGACGGC ((((((....)))..))), the folding enthalpy [1] was -19.9 kcal/mol and the Tm [2] was 49.6 °C.

Work on GCCCACGAAAGTGTCGGC ((((((....)))..))) yielded a folding enthalpy [1] of -19.6 kcal/mol and a Tm [2] of 48.4 °C.

Work on GCCCACGGAAACGTGGAC (.(((((....))))).) yielded a folding enthalpy [1] of -14.1 kcal/mol and a Tm [2] of 50.6 °C.

Sequence GCCCAGCGAAAGCCGTGC ((.(.((....)).).)) has a folding enthalpy [1] of -7.02 kcal/mol and a Tm [2] of 27.1 °C.

With GCCCAGCGAAAGCGCGGC (((..((....))..))) the folding enthalpy [1] was -22.1 kcal/mol and the Tm [2] was 61.9 °C.

In the case of GCCCAGCGAAAGCGTGGC (((..((....))..))), the folding enthalpy [1] was -23 kcal/mol and the Tm [2] was 62.4 °C.

Work on GCCCAGCGAAAGCTCAGC ((..(((....)))..)) yielded a folding enthalpy [1] of -8.74 kcal/mol and a Tm [2] of 32.6 °C.

Work on GCCCAGCGAAAGCTCGGC (((.(((....))).))) yielded a folding enthalpy [1] of -40.4 kcal/mol and a Tm [2] of 51.3 °C.

In the case of GCCCAGCGAAAGCTCTGC ((..(((....)))..)), the folding enthalpy [1] was -6.7 kcal/mol and the Tm [2] was 26.9 °C.

GCCCAGCGAAAGCTTTGC ((..(((....)))..)) showed a folding enthalpy [1] of -7.49 kcal/mol and a Tm [2] of 37.6 °C.

Work on GCCCATCGAAAGATGGC (((.(((....)))))) yielded a folding enthalpy [1] of -14 kcal/mol and a Tm [2] of 56.1 °C.

For GCCCATGGAAACGTGGGC (((((.(....).))))), the folding enthalpy [1] was -38.2 kcal/mol and the Tm [2] was 59 °C.

Sequence GCCCCACGAAAGTGCGGC (((.(((....))).))) has a folding enthalpy [1] of -29.6 kcal/mol and a Tm [2] of 54.3 °C.

In the case of GCCCCAGCGAAAGCTGGC (((..(((....)))))), the folding enthalpy [1] was -5.59 kcal/mol and the Tm [2] was 37.9 °C.

GCCCCAGGAAACTAGGGC ((((.((....)).)))) showed a folding enthalpy [1] of -29.1 kcal/mol and a Tm [2] of 46.4 °C.

In the case of GCCCCCCCGAAAGGGGGC (((..(((....)))))), the folding enthalpy [1] was -11.2 kcal/mol and the Tm [2] was 65.2 °C.

Sequence GCCCCCCGAAAGGGAGGC (((.(((....))).))) has a folding enthalpy [1] of -29.8 kcal/mol and a Tm [2] of 67 °C.

With GCCCCCGAAAGGGAAGGC ((((((....)))..))) the folding enthalpy [1] was -27 kcal/mol and the Tm [2] was 55.7 °C.

GCCCCCGAAAGGGCCGGC ((((((....)))..))) gave a folding enthalpy [1] of -16.4 kcal/mol and a Tm [2] of 54.3 °C.

GCCCCCGAAAGGGCGGC ((((((....))).))) gave a folding enthalpy [1] of -23.2 kcal/mol and a Tm [2] of 68.5 °C.

GCCCCCGGAAACAGGGGC (((((.(....).))))) showed a folding enthalpy [1] of -35 kcal/mol and a Tm [2] of 56.7 °C.

GCCCCCGGAAACGGGAGC ((.((((....)))).)) showed a folding enthalpy [1] of -25 kcal/mol and a Tm [2] of 54.2 °C.

GCCCCGACGAAAGTCGGC (((..(((....)))))) gave a folding enthalpy [1] of -4.92 kcal/mol and a Tm [2] of 41.1 °C.

GCCCCGCGAAAGCCGCGC ((.(.((....)).).)) gave a folding enthalpy [1] of -13.7 kcal/mol and a Tm [2] of 31.5 °C.

GCCCCGCGAAAGCGCTGC ((..(((....)))..)) showed a folding enthalpy [1] of -9.38 kcal/mol and a Tm [2] of 31.6 °C.

For GCCCCGCGAAAGCTGAGC ((.(.((....)).).)), the folding enthalpy [1] was -10.7 kcal/mol and the Tm [2] was 35 °C.

Sequence GCCCCGCGAAAGCTTGGC (((..((....))..))) has a folding enthalpy [1] of -19.9 kcal/mol and a Tm [2] of 43.1 °C.

Sequence GCCCCTACGAAAGTAGGC (((..(((....)))))) has a folding enthalpy [1] of -6.61 kcal/mol and a Tm [2] of 36.7 °C.

Work on GCCCCTCCGAAAGGAGGC (((..(((....)))))) yielded a folding enthalpy [1] of -5.85 kcal/mol and a Tm [2] of 39.8 °C.

GCCCGACGAAAGTCCGGC (((.(((....))).))) showed a folding enthalpy [1] of -30.7 kcal/mol and a Tm [2] of 51.8 °C.
